# Source: ChEMBL document CHEMBL3526016, “Interaction of lapatinib with cytochrome P450 3A5” (Drug Metab Dispos, 2012)
# How the values were obtained:
# Format in all cases: ADME
# Cytochrome P450 3A5 [1] = target: T1, Cytochrome P450 3A5 (Homo sapiens, UniProt P20815); test: Inhibition of human recombinant CYP3A5 using testosterone as substrate assessed as testosterone 6-beta-hydroxylation at 5 to 50 uM preincubated up to 30 mins with NADPH followed by substrate addition measured after 10 mins by LC/MS/MS analysis; settings: recombinant enzyme
# Outline: (§1)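 Primary incubation at 37°C (n=3) held 20 pmol/ml rCYP3A5 in 100 mM phosphate (pH 7.4), 0.1% DMSO and 0.9% ACN, with inhibitor; lapatinib was at 2.5–50 µM. NADPH started the reaction; buffer replaced it in negative controls. At 0, 3, 8, 15, 22 and 30 min, aliquots were diluted 10-fold into 200 µM testosterone or 25 µM midazolam with NADPH regenerating system for 10 min at 37°C. 6β-Hydroxytestosterone or 1'-hydroxymidazolam was measured by LC/MS/MS. Ln % residual activity was regressed against time to give kobs.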
# Cytochrome P450 3A5 [2] = target: T1, Cytochrome P450 3A5; test: Drug level assessed as recombinant human CYP3A5-mediated compound formation treated with lapatinib at 50 uM after 60 mins by GSH trapping assay in presence of NADPH; settings: recombinant enzyme, 1 h
# Outline: (§2)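 Recombinant CYP3A5 at 50 pmol/ml with 5 mM GSH and an NADPH regenerating system in 100 mM potassium phosphate (pH 7.4) was pre-warmed at 37°C. Substrate was added to start the reaction. After 60 min it was quenched with ice-cold ACN and centrifuged, and the supernatant was dried under nitrogen and reconstituted. Adducts were detected by LC/MS/MS MRM scans. Negative controls omitted substrate, NADPH or GSH.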
# Cytochrome P450 3A5 [3] = target: T1, Cytochrome P450 3A5; test: Drug level assessed as recombinant human CYP3A5-mediated compound formation treated with O-dealkylated lapatinib at 50 uM after 60 mins by GSH trapping assay in presence of NADPH; settings: recombinant enzyme, 1 h; outline: as §2
# CYP3A5 [4] = target: T2, CYP3A5 (Homo sapiens, UniProt P20815); test: Ratio of Kinact to Ki for recombinant human CYP3A5 using testosterone as substrate; settings: recombinant human CYP3A5, probe testosterone
# Outline: (§3)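 Primary: rCYP3A5 20 pmol/ml, inhibitor 2.5–50 μM, 100 mM phosphate pH 7.4, 37°C, NADPH-initiated; aliquots at 0–30 min diluted 10-fold into secondary mix with 200 μM testosterone plus NADPH regenerating system, 10 min at 37°C. 6β-hydroxytestosterone by LC/MS/MS, triplicate. ln % residual activity vs time gave kobs; KI, kinact from Kitz-Wilson plot.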
# CYP3A4 = CYP3A4 (Homo sapiens, UniProt P08684); test: Ratio of Kinact to Ki for recombinant human CYP3A4 using testosterone as substrate; settings: recombinant human CYP3A4, probe testosterone
# Cytochrome P450 3A5 [5] = target: T1, Cytochrome P450 3A5; test: Inhibition of human recombinant CYP3A5 using testosterone as substrate assessed as testosterone 6-beta-hydroxylation at 2.5 to 50 uM preincubated up to 30 mins with NADPH followed by substrate addition by LC/MS/MS analysis; settings: recombinant enzyme, TDE = time-dependent effect; outline: as §3
# CYP3A5 [6] = target: T2, CYP3A5; test: (§4) Inhibition of human recombinant CYP3A5 using testosterone as substrate assessed as testosterone 6-beta-hydroxylation preincubated up to 30 mins with NADPH followed by substrate addition measured after 10 mins by LC/MS/MS analysis; settings: human, recombinant human CYP3A5, probe testosterone; outline: as §3
# Cytochrome P450 3A5 [7] = target: T1, Cytochrome P450 3A5; test: as §4; outline: as §3
# Cytochrome P450 3A5 [8] = target: T1, Cytochrome P450 3A5; test: Inhibition of human recombinant CYP3A5 using testosterone as substrate assessed as testosterone 6-beta-hydroxylation at 50 uM preincubated up to 30 mins without NADPH followed by substrate addition measured after 10 mins by LC/MS/MS analysis; settings: recombinant enzyme; outline: as §1
# Cytochrome P450 3A5 [9] = target: T1, Cytochrome P450 3A5; test: Inhibition of human recombinant CYP3A5 using midazolam as substrate assessed as midazolam 1'-hydroxylation at 2.5 to 50 uM preincubated up to 30 mins with NADPH followed by substrate addition measured after 10 mins by LC/MS/MS analysis; settings: recombinant enzyme; outline: as §1
# Cytochrome P450 3A5 [10] = target: T1, Cytochrome P450 3A5; test: Inhibition of human recombinant CYP3A5 at 50 uM preincubated up to 30 mins with NADPH in presence of GSH; settings: recombinant enzyme
# Outline: (§5)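 Primary incubation at 37°C contained 20 pmol/ml rCYP3A5 in 100 mM phosphate (pH 7.4) with 50 µM lapatinib and NADPH, with or without 2 mM GSH. At 0–30 min, aliquots were diluted 10-fold into secondary incubations with 200 µM testosterone and NADPH regenerating system for 10 min at 37°C. 6β-Hydroxytestosterone was measured by LC/MS/MS. Triplicates were run.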
# Cytochrome P450 3A5 [11] = target: T1, Cytochrome P450 3A5; test: Inhibition of human recombinant CYP3A5 at 50 uM preincubated up to 30 mins with NADPH in absence of GSH; settings: recombinant enzyme; outline: as §5
# Cytochrome P450 3A5 [12] = target: T1, Cytochrome P450 3A5; test: Irreversible inhibition of human recombinant CYP3A5 using testosterone as substrate assessed as residual enzyme activity at 50 uM preincubated up to 30 mins with NADPH followed by substrate addition measured after dialysis
# Outline: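 200 pmol/ml rCYP3A5 with 50 µM lapatinib and NADPH in 100 mM phosphate (pH 7.4) was incubated for 30 min at 37°C (n=3). Mixtures were dialysed (12000–14000 Da cut-off) against buffer at 4°C with one buffer change at 2 h, then for 4 h more. Aliquots before and after dialysis were assayed with 200 µM testosterone for 10 min at 37°C. 6β-Hydroxytestosterone was measured by LC/MS/MS.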
# Cytochrome P450 3A5 [13] = target: T1, Cytochrome P450 3A5; test: Inhibition of human recombinant CYP3A5 using testosterone as substrate assessed as testosterone 6beta-hydroxylation at 50 uM preincubated up to 30 mins with NADPH followed by substrate addition measured after 10 mins by LC/MS/MS analysis; settings: recombinant enzyme; outline: as §1
# Cytochrome P450 3A5 [14] = target: T1, Cytochrome P450 3A5; test: Inhibition of human recombinant CYP3A5 assessed as metabolite-inhibitor complex formation at 50 uM preincubated for 3 to 5 mins with NADPH A followed by NADPH B addition measured every 1 min for 10 mins by UV absorbance spectra analysis; settings: recombinant enzyme
# Outline: (§6)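 For difference spectra, 50 µM compound with 100 pmol/ml recombinant enzyme and NADPH A in 100 mM potassium phosphate (pH 7.4) was pre-warmed at 37°C for 3–5 min. NADPH B was added to start the reaction. The mixture was scanned from 430 to 495 nm every 1 min for 10 min at 37°C against a reference cuvette, normalized to 0 min. The negative control replaced NADPH B with buffer.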
# Cytochrome P450 3A4 = Cytochrome P450 3A4 (Homo sapiens, UniProt P08684); test: Inhibition of human recombinant CYP3A4 assessed as metabolite-inhibitor complex formation at 50 uM preincubated for 3 to 5 mins with NADPH A followed by NADPH B addition measured every 1 min for 10 mins by UV absorbance spectra analysis; settings: recombinant enzyme; outline: as §6
# CYP3A5 [15] = target: T2, CYP3A5; test: Inhibition of human recombinant CYP3A5 assessed as reduction of enzyme-CO complex formation at 50 uM preincubated for 3 to 5 mins with NADPH B followed by NADPH A addition measured after 30 mins by CO difference spectroscopy relative to control
# Outline: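 rCYP3A5 640 pmol/ml with 50 μM inhibitor in 100 mM potassium phosphate pH 7.4, prewarmed 3–5 min at 37°C, NADPH-initiated, incubated 30 min at 37°C (n=3). Quenched in buffer with EDTA, glycerol, NP-40, safranin O; split sample/reference, CO bubbled (~100 bubbles). P450 content = (ΔA450−ΔA490)/0.091; controls without NADPH.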
# Cytochrome P450 3A5 [16] = target: T1, Cytochrome P450 3A5; test: Drug metabolism assessed as recombinant human CYP3A5-mediated quinoneimine metabolite formation by measuring retention time at 50 uM after 60 mins by GSH trapping assay in presence of NADPH; settings: recombinant enzyme, 1 h; outline: as §2
# T2 sequence (P20815 whole entry): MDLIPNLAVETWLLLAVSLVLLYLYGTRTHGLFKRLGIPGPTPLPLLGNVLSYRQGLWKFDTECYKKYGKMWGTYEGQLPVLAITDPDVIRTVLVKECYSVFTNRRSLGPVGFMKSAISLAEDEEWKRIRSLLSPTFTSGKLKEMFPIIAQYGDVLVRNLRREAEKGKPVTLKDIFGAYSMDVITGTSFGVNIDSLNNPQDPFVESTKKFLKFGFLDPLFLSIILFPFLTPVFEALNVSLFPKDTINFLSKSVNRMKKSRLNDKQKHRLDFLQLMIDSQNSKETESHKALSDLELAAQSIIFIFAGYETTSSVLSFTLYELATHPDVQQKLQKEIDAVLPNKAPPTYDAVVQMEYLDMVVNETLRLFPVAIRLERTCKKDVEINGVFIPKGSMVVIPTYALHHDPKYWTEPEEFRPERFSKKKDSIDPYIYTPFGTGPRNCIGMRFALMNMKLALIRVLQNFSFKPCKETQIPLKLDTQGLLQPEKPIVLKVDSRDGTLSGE
# T1 sequence (P20815 whole entry): as above
# Sequence of CYP3A4 (P08684 whole entry): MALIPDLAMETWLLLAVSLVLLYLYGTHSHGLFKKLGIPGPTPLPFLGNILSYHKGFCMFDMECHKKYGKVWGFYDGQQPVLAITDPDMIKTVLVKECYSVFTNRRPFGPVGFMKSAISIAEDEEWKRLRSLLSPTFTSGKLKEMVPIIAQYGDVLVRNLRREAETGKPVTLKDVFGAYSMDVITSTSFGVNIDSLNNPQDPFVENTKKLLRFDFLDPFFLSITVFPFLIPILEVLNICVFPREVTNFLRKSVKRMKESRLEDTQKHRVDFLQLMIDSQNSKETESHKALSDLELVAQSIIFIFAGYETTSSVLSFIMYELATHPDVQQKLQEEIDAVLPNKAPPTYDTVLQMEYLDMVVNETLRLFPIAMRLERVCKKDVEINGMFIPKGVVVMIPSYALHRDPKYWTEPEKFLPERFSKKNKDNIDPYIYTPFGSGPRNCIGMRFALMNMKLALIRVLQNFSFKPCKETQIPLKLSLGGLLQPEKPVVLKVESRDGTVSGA
# Sequence of Cytochrome P450 3A4 (P08684 whole entry): as above
structure (smiles),measurement,setting,value
CS(=O)(=O)CCNCc1ccc(-c2ccc3ncnc(Nc4ccc(O)c(Cl)c4)c3c2)o1,inhibition (INH),Cytochrome P450 3A5 [1],Not Active
CS(=O)(=O)CCNCc1ccc(-c2ccc3ncnc(/N=C4\C=CC(=O)C(Cl)=C4)c3c2)o1,Drug metabolism,Cytochrome P450 3A5 [2],metabolite_detected
same,Drug metabolism,Cytochrome P450 3A5 [3],metabolite_detected
CS(=O)(=O)CCNCc1ccc(-c2ccc3ncnc(Nc4ccc(OCc5cccc(F)c5)c(Cl)c4)c3c2)o1 [LAPATINIB],kinact/KI,CYP3A5 [4],10 M⁻¹ s⁻¹
same,kinact/KI,CYP3A4,197 M⁻¹ s⁻¹
same,inhibition (INH),Cytochrome P450 3A5 [5],tde
same,kinact at 10 min,CYP3A5 [6],0.000377 s⁻¹
same,Ki,Cytochrome P450 3A5 [7],37.6 µM
same,inhibition (INH),"Cytochrome P450 3A5 [7]; human, recombinant enzyme, 10 min",Dose-dependent effect
same,inhibition (INH),Cytochrome P450 3A5 [8],Not Active
same,inhibition (INH),Cytochrome P450 3A5 [9],Not Active
same,inhibition (INH),Cytochrome P450 3A5 [10],Not Active
same,inhibition (INH),Cytochrome P450 3A5 [11],Active
same,inhibition (INH),Cytochrome P450 3A5 [12],Active
same,inhibition (INH),Cytochrome P450 3A5 [13],Active
same,inhibition (INH),Cytochrome P450 3A5 [14],Not Active
same,inhibition (INH),Cytochrome P450 3A4,Active
same,"inhibition at 0.5 h, 50 µM",CYP3A5 [15],22%
same,Retention_time,Cytochrome P450 3A5 [16],1.71 min
